Assay results published in ChEMBL document CHEMBL4007456, “Heterocyclyl Tetracyclines. 1. 7-Trifluoromethyl-8-Pyrrolidinyltetracyclines: Potent, Broad Spectrum Antibacterial Agents with Enhanced Activity against Pseudomonas aeruginosa” (2017).
Values after ≈ are worked out from the molar mass of the structure shown. Active and inactive are the calls of the source. The rule behind the calls is not given here.

Legend:
Pseudomonas aeruginosa [1] = assay: Antibacterial activity against Pseudomonas aeruginosa PA1145 in BALB/c mouse model of lung infection administered intranasally as bid for 2 to 12 hrs of post-infection measured after 24 hrs; assay type: functional
Outline: (§1)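 Female BALB/c mice (18–20 g) infected intranasally with ~2 x 10^7 CFU/mouse P. aeruginosa PA1145 (cystic fibrosis isolate) under light anesthesia. Dosing at 2 and 12 h post-infection, IV (compound, tigecycline, amikacin) or intranasal (tobramycin); n = 6 per group. Lungs harvested 24 h after treatment start, homogenized, plated on MacConkey agar, 37 °C overnight; CFU/g lung; Mann-Whitney vs T = 0 h or 24 h controls.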

Pseudomonas aeruginosa [2] = assay: Antibacterial activity against Pseudomonas aeruginosa PA1145 in BALB/c mouse model of lung infection assessed as reduction in log10CFU per gram of lung at 40 mg/kg, in bid administered 2 to 12 hrs of post-infection measured after 24 hrs relative to untreated control; assay type: functional, organism-based; outline: as §1
Klebsiella pneumoniae [3] = assay: Antibacterial activity against gram-negative Klebsiella pneumoniae KP153 harboring tet(A) by CLSI method; assay type: functional
Outline: (§2)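 CLSI broth microdilution MIC in fresh cation-adjusted Mueller Hinton broth, supplemented with defibrinated horse blood where appropriate. Compounds serially diluted in sterile deionized water. Runs accepted when comparator antibiotics against ATCC quality-control strains fell within recommended ranges.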

[4] = tested on: Stenotrophomonas maltophilia; assay: Antibacterial activity against gram-negative Stenotrophomonas maltophilia SM256 by CLSI method; assay type: functional
Outline: (§3)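 Broth microdilution MIC per CLSI in cation-adjusted Mueller Hinton broth, prepared fresh and held at 4 °C. Defibrinated horse blood added where appropriate. Compounds serially diluted in sterile deionized water. Strains from ATCC unless otherwise noted. Runs accepted when comparator antibiotics fell within QC ranges for ATCC quality control strains.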

Enterococcus faecalis [5] = assay: Antibacterial activity against gram-positive Enterococcus faecalis EF159 harboring tet(M) by CLSI method; assay type: functional; outline: as §2
Klebsiella pneumoniae [6] = assay: Antibacterial activity against gram-negative Klebsiella pneumoniae KP194 by CLSI method; assay type: functional; outline: as §3
Proteus mirabilis [7] = assay: Antibacterial activity against gram-negative Proteus mirabilis PM122 by CLSI method; assay type: functional
Outline: (§4)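 Defibrinated horse blood added where appropriate. Compounds serially diluted in sterile deionized water. Strains from ATCC unless otherwise noted. Runs accepted when comparator antibiotics fell within QC ranges for ATCC quality control strains.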

Streptococcus pneumoniae [8] = assay: Antibacterial activity against gram-positive Streptococcus pneumoniae SP160 harboring tet(M) by CLSI method; assay type: functional; outline: as §2
Acinetobacter baumannii = assay: Antibacterial activity against gram-negative Acinetobacter baumannii AB250 by CLSI method; assay type: functional; outline: as §3
Burkholderia cenocepacia = assay: Antibacterial activity against gram-negative Burkholderia cenocepacia BC240 by CLSI method; assay type: functional; outline: as §4
Staphylococcus aureus [9] = assay: Antibacterial activity against gram-positive Staphylococcus aureus SA161 harboring tet(M) by CLSI method; assay type: functional; outline: as §2
Streptococcus pneumoniae [10] = assay: Antibacterial activity against gram-positive Streptococcus pneumoniae SP193 by CLSI method; assay type: functional; outline: as §3
Staphylococcus aureus [11] = assay: Antibacterial activity against gram-positive Staphylococcus aureus SA101 by CLSI method; assay type: functional; outline: as §3
Escherichia coli [12] = assay: Antibacterial activity against gram-negative Escherichia coli EC107 by CLSI method; assay type: functional; outline: as §3
Staphylococcus aureus [13] = assay: Antibacterial activity against gram-positive Staphylococcus aureus SA158 harboring tet(K) by CLSI method; assay type: functional; outline: as §2
Pseudomonas aeruginosa [14] = assay: Antibacterial activity against gram-negative Pseudomonas aeruginosa PA169 by CLSI method; assay type: functional; outline: as §4
Escherichia coli [15] = assay: Antibacterial activity against gram-negative Escherichia coli EC155 harboring tet(A) by CLSI method; assay type: functional; outline: as §2
Klebsiella pneumoniae [16] = assay: Antibacterial activity against gram-negative Klebsiella pneumoniae KP457 harboring blacTX-M-15 extended spectrum beta-lactamase gene by CLSI method; assay type: functional; outline: as §2
Pseudomonas aeruginosa [17] = assay: Antibacterial activity against gram-negative Pseudomonas aeruginosa PA555 by CLSI method; assay type: functional; outline: as §3
Enterococcus faecalis [18] = assay: Antibacterial activity against gram-positive Enterococcus faecalis EFs327 harboring tet(M) by CLSI method; assay type: functional; outline: as §2
Proteus mirabilis [19] = assay: Antibacterial activity against gram-negative Proteus mirabilis PM385 by CLSI method; assay type: functional; outline: as §3
Enterobacter cloacae = assay: Antibacterial activity against gram-negative Enterobacter cloacae EC1603 harboring tet(A) by CLSI method; assay type: functional; outline: as §2
Pseudomonas aeruginosa [20] = assay: Antibacterial activity against Pseudomonas aeruginosa PA1145 in BALB/c mouse model of lung infection assessed as reduction in log10CFU per gram of lung at 40 mg/kg, iv bid administered 2 to 12 hrs of post-infection measured after 24 hrs relative to untreated control; assay type: functional
Outline: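 Female BALB/c mice, 18 to 20 g, infected intranasally under light anesthesia with ~ 2 x 10^7 CFU/mouse of P. aeruginosa PA1145 (cystic fibrosis isolate) in 0.05 mL. Treatment at 2 and 12 h post-infection, IV, or intranasally for tobramycin; n = 6 per group. Lungs harvested 24 h after treatment began, homogenized, plated on MacConkey medium, incubated overnight at 37 °C in 5% CO2. CFU per gram lung compared with T = 24 h untreated control.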

Enterococcus faecium = assay: Antibacterial activity against gram-positive Enterococcus faecium EFm404 harboring tet(M) by CLSI method; assay type: functional; outline: as §2
Pseudomonas aeruginosa [21] = assay: Antibacterial activity against Pseudomonas aeruginosa PA1145 in BALB/c mouse model of lung infection administered as iv bid for 2 to 12 hrs of post-infection measured after 24 hrs; assay type: functional; outline: as §1

## NC[C@H]1O[C@H](O[C@H]2[C@H](O)[C@@H](O[C@H]3O[C@H](CO)[C@@H](O)[C@H](N)[C@H]3O)[C@H](N)C[C@@H]2N)[C@H](N)C[C@@H]1O [TOBRAMYCIN]
Pseudomonas aeruginosa [1]
  MIC: 1 µg/mL (≈ 2.14 µM)
Pseudomonas aeruginosa [2]
  Activity: inactive

## CN1CCCCCC1c1cc(O)c2c(c1Cl)C[C@H]1C[C@H]3[C@H](N(C)C)C(O)=C(C(N)=O)C(=O)[C@@]3(O)C(O)=C1C2=O (some centres undefined)
Klebsiella pneumoniae [3]
  MIC: 1 µg/mL (≈ 1.79 µM)
[4]
  MIC: 0.5 µg/mL (≈ 0.893 µM)
Enterococcus faecalis [5]
  MIC: 2 µg/mL (≈ 3.57 µM)
Klebsiella pneumoniae [6]
  MIC: 16 µg/mL (≈ 28.6 µM)
Proteus mirabilis [7]
  MIC: 4 µg/mL (≈ 7.14 µM)
Streptococcus pneumoniae [8]
  MIC: 0.5 µg/mL (≈ 0.893 µM)
Acinetobacter baumannii
  MIC: 2 µg/mL (≈ 3.57 µM)
Burkholderia cenocepacia
  MIC: 8 µg/mL (≈ 14.3 µM)
Staphylococcus aureus [9]
  MIC: 2 µg/mL (≈ 3.57 µM)
Streptococcus pneumoniae [10]
  MIC: ≤ 0.0156 µg/mL
Staphylococcus aureus [11]
  MIC: 0.25 µg/mL (≈ 0.446 µM)
Escherichia coli [12]
  MIC: 0.0625 µg/mL (≈ 0.112 µM)
Staphylococcus aureus [13]
  MIC: 0.0313 µg/mL (≈ 0.0559 µM)
Pseudomonas aeruginosa [14]
  MIC: 32 µg/mL (≈ 57.1 µM)
Escherichia coli [15]
  MIC: 2 µg/mL (≈ 3.57 µM)

## CN(C)[C@@H]1C(O)=C(C(N)=O)C(=O)[C@@]2(O)C(O)=C3C(=O)c4c(O)cccc4[C@@](C)(O)[C@H]3C[C@@H]12 [TETRACYCLINE]
Klebsiella pneumoniae [16]
  MIC: 8 µg/mL (≈ 18 µM)
Klebsiella pneumoniae [3]
  MIC: > 32 µg/mL
[4]
  MIC: 16 µg/mL (≈ 36 µM)
Enterococcus faecalis [5]
  MIC: > 32 µg/mL
Klebsiella pneumoniae [6]
  MIC: 16 µg/mL (≈ 36 µM)
Acinetobacter baumannii
  MIC: > 32 µg/mL
Pseudomonas aeruginosa [17]
  MIC: > 32 µg/mL
Enterococcus faecalis [18]
  MIC: > 32 µg/mL
Proteus mirabilis [19]
  MIC: > 32 µg/mL
Staphylococcus aureus [9]
  MIC: > 32 µg/mL
Streptococcus pneumoniae [10]
  MIC: 0.125 µg/mL (≈ 0.281 µM)
Staphylococcus aureus [11]
  MIC: 0.25 µg/mL (≈ 0.563 µM)
Escherichia coli [12]
  MIC: 1 µg/mL (≈ 2.25 µM)
Enterobacter cloacae
  MIC: > 32 µg/mL
Escherichia coli [15]
  MIC: > 32 µg/mL

## CN1CCCC1c1cc(O)c2c(c1Cl)C[C@H]1C[C@H]3[C@H](N(C)C)C(O)=C(C(N)=O)C(=O)[C@@]3(O)C(O)=C1C2=O (some centres undefined)
Klebsiella pneumoniae [3]
  MIC: 0.5 µg/mL (≈ 0.94 µM)
[4]
  MIC: 0.125 µg/mL (≈ 0.235 µM)
Enterococcus faecalis [5]
  MIC: 1 µg/mL (≈ 1.88 µM)
Klebsiella pneumoniae [6]
  MIC: 8 µg/mL (≈ 15 µM)
Proteus mirabilis [7]
  MIC: 0.5 µg/mL (≈ 0.94 µM)
Streptococcus pneumoniae [8]
  MIC: 0.5 µg/mL (≈ 0.94 µM)
Acinetobacter baumannii
  MIC: 0.5 µg/mL (≈ 0.94 µM)
Burkholderia cenocepacia
  MIC: 8 µg/mL (≈ 15 µM)
Staphylococcus aureus [9]
  MIC: 1 µg/mL (≈ 1.88 µM)
Streptococcus pneumoniae [10]
  MIC: ≤ 0.0156 µg/mL
Staphylococcus aureus [11]
  MIC: 0.125 µg/mL (≈ 0.235 µM)
Escherichia coli [12]
  MIC: ≤ 0.0156 µg/mL
Staphylococcus aureus [13]
  MIC: ≤ 0.0156 µg/mL
Pseudomonas aeruginosa [14]
  MIC: 16 µg/mL (≈ 30.1 µM)
Escherichia coli [15]
  MIC: 1 µg/mL (≈ 1.88 µM)

## CN(C)c1cc(NC(=O)CNC(C)(C)C)c(O)c2c1C[C@H]1C[C@H]3[C@H](N(C)C)C(O)=C(C(N)=O)C(=O)[C@@]3(O)C(O)=C1C2=O [TIGECYCLINE]
Klebsiella pneumoniae [16]
  MIC: 1 µg/mL (≈ 1.71 µM)
[4]
  MIC: 2 µg/mL (≈ 3.41 µM)
Streptococcus pneumoniae [8]
  MIC: 0.0156 µg/mL (≈ 0.0266 µM)
Acinetobacter baumannii
  MIC: 8 µg/mL (≈ 13.7 µM)
Pseudomonas aeruginosa [20]
  Activity: 4.2 deltalog10CFU
Pseudomonas aeruginosa [17]
  MIC: 16 µg/mL (≈ 27.3 µM)
Enterococcus faecalis [18]
  MIC: 0.125 µg/mL (≈ 0.213 µM)
Proteus mirabilis [19]
  MIC: 4 µg/mL (≈ 6.83 µM)
Enterococcus faecium
  MIC: 0.0312 µg/mL (≈ 0.0533 µM)
Burkholderia cenocepacia
  MIC: 16 µg/mL (≈ 27.3 µM)
Staphylococcus aureus [9]
  MIC: 0.125 µg/mL (≈ 0.213 µM)
Staphylococcus aureus [11]
  MIC: 0.0625 µg/mL (≈ 0.107 µM)
Escherichia coli [12]
  MIC: 0.125 µg/mL (≈ 0.213 µM)
Enterobacter cloacae
  MIC: 4 µg/mL (≈ 6.83 µM)
Staphylococcus aureus [13]
  MIC: 0.125 µg/mL (≈ 0.213 µM)
Escherichia coli [15]
  MIC: 1 µg/mL (≈ 1.71 µM)
Pseudomonas aeruginosa [21]
  MIC: 16 µg/mL (≈ 27.3 µM)
